According to paper PMC6683736 (The Journal of Cell Biology, 2019):

Experiments:
[1] = tested on: Xenopus embryos; experiment: Junctional localization in gastrula-stage embryos; type: in vivo, Xenopus laevis; details: live confocal, mNeon-tagged
In short: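 Embryos were microinjected in the animal hemisphere with mRNAs, either at the two-cell stage (each cell twice) or at the four-cell stage (once). They were raised to gastrula stage (10.5–12) and live-imaged by confocal. mNeon-tagged protein was coexpressed with BFP-ZO-1 (tight junction marker) and PLEKHA7-mCherry (adherens junction marker), and the junctional-to-cytosolic intensity ratio was quantified.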

[2] = tested on: Scribble; experiment: Coimmunoprecipitation of SGEF constructs with GFP-Scribble, HEK293FT lysates; type: binding, Human; details: GFP-trap nanobodies, WB
[3] = tested on: Dlg1; experiment: Coimmunoprecipitation of SGEF constructs with GFP-Dlg1, HEK293FT lysates; type: binding, Mouse; details: GFP-trap nanobodies, WB
In short: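 HEK293FT cells were co-transfected by calcium phosphate; medium was changed at 24 h and cells harvested at 48 h. Lysis was in Tris-HCl pH 7.4, MgCl2, 150 mM NaCl, 1% Triton X-100 and protease inhibitors. Equal protein was incubated with GFP-Trap beads for 1 h at 4°C, washed four times, then immunoblotted with anti-GFP and anti-myc (or anti-His).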

Molecule	localization at apical junctional complex [1]	interaction with Scribble [2]	interaction with Dlg1 [3]
mNeon-RhoG: mNeon-tagged small GTPase RhoG, 1–191	more broadly localized along the lateral membrane		
Gly 45 residue for Pro: SGEF with Gly 45 replaced by Pro (protein, UniProt Q96DR7 1-871, looked up, variant G45P) Rho guanine nucleotide …: MDGESEVDFSSNSITPLWRRRSIPQPHQVLGRSKPRPQSYQSPNPLLITDFPVEDGGTLLAAQIPAQVPTASDSRTVHRSPLLLGAQRRAVANGGTASPEYRAASPRLRRPKSPKLPKAVPGGSPKSPANGAVTLPAPPPPPVLRPPRTPNAPAPCTPEEDLTGLTASPVPSPTANGLAANNDSPGSGSQSGRKAKDPERGLFPGPQKSSSEQKLPLQRLPSQENELLENPSVVLSTNSPAALKVGKQQIIPKSLASEIKISKSNNQNVEPHKRLLKVRSMVEGLGGPLGHAGEESEVDNDVDSPGSLRRGLRSTSYRRAVVSGFDFDSPTSSKKKNRMSQPVLKVVMEDKEKFSSLGRIKKKMLKGQGTFDGEENAVLYQNYKEKALDIDSDEESEPKEQKSDEKIVIHHKPLRSTWSQLSAVKRKGLSQTVSQEERKRQEAIFEVISSEHSYLLSLEILIRMFKNSKELSDTMTKTERHHLFSNITDVCEASKKFFIELEARHQNNIFIDDISDIVEKHTASTFDPYVKYCTNEVYQQRTLQKLLATNPSFKEVLSRIESHEDCRNLPMISFLILPMQRVTRLPLLMDTICQKTPKDSPKYEVCKRALKEVSKLVRLCNEGARKMERTEMMYTINSQLEFKIKPFPLVSSSRWLVKRGELTAYVEDTVLFSRRTSKQQVYFFLFNDVLIITKKKSEESYNVNDYSLRDQLLVESCDNEELNSSPGKNSSTMLYSRQSSASHLFTLTVLSNHANEKVEMLLGAETQSERARWITALGHSSGKPPADRTSLTQVEIVRSFTAKQPDELSLQVADVVLIYQRVSDGWYEGERLRDGERGWFPMECAKEITCQATIDKNVERMGRLLGLETNV		abolished the interaction	
T49A (protein, UniProt Q96DR7 1-871, looked up, variant T49A) Rho guanine nucleotide …: MDGESEVDFSSNSITPLWRRRSIPQPHQVLGRSKPRPQSYQSPNGLLIADFPVEDGGTLLAAQIPAQVPTASDSRTVHRSPLLLGAQRRAVANGGTASPEYRAASPRLRRPKSPKLPKAVPGGSPKSPANGAVTLPAPPPPPVLRPPRTPNAPAPCTPEEDLTGLTASPVPSPTANGLAANNDSPGSGSQSGRKAKDPERGLFPGPQKSSSEQKLPLQRLPSQENELLENPSVVLSTNSPAALKVGKQQIIPKSLASEIKISKSNNQNVEPHKRLLKVRSMVEGLGGPLGHAGEESEVDNDVDSPGSLRRGLRSTSYRRAVVSGFDFDSPTSSKKKNRMSQPVLKVVMEDKEKFSSLGRIKKKMLKGQGTFDGEENAVLYQNYKEKALDIDSDEESEPKEQKSDEKIVIHHKPLRSTWSQLSAVKRKGLSQTVSQEERKRQEAIFEVISSEHSYLLSLEILIRMFKNSKELSDTMTKTERHHLFSNITDVCEASKKFFIELEARHQNNIFIDDISDIVEKHTASTFDPYVKYCTNEVYQQRTLQKLLATNPSFKEVLSRIESHEDCRNLPMISFLILPMQRVTRLPLLMDTICQKTPKDSPKYEVCKRALKEVSKLVRLCNEGARKMERTEMMYTINSQLEFKIKPFPLVSSSRWLVKRGELTAYVEDTVLFSRRTSKQQVYFFLFNDVLIITKKKSEESYNVNDYSLRDQLLVESCDNEELNSSPGKNSSTMLYSRQSSASHLFTLTVLSNHANEKVEMLLGAETQSERARWITALGHSSGKPPADRTSLTQVEIVRSFTAKQPDELSLQVADVVLIYQRVSDGWYEGERLRDGERGWFPMECAKEITCQATIDKNVERMGRLLGLETNV		completely abolish the interaction	
414–871: C-terminal half of SGEF: DH-PH domain, SH3 domain and PBM (protein, UniProt Q96DR7 414-871, looked up, fragment) LRSTWSQLSAVKRKGLSQTVSQEERKRQEAIFEVISSEHSYLLSLEILIRMFKNSKELSDTMTKTERHHLFSNITDVCEASKKFFIELEARHQNNIFIDDISDIVEKHTASTFDPYVKYCTNEVYQQRTLQKLLATNPSFKEVLSRIESHEDCRNLPMISFLILPMQRVTRLPLLMDTICQKTPKDSPKYEVCKRALKEVSKLVRLCNEGARKMERTEMMYTINSQLEFKIKPFPLVSSSRWLVKRGELTAYVEDTVLFSRRTSKQQVYFFLFNDVLIITKKKSEESYNVNDYSLRDQLLVESCDNEELNSSPGKNSSTMLYSRQSSASHLFTLTVLSNHANEKVEMLLGAETQSERARWITALGHSSGKPPADRTSLTQVEIVRSFTAKQPDELSLQVADVVLIYQRVSDGWYEGERLRDGERGWFPMECAKEITCQATIDKNVERMGRLLGLETNV			showed no binding
SGEF ΔETNV: SGEF with deletion of the PBM, 1–867 (protein, left off: myc (inferred from the legends of Figures 1 and 2), end not stated, kept) MDGESEVDFSSNSITPLWRRRSIPQPHQVLGRSKPRPQSYQSPNGLLITDFPVEDGGTLLAAQIPAQVPTASDSRTVHRSPLLLGAQRRAVANGGTASPEYRAASPRLRRPKSPKLPKAVPGGSPKSPANGAVTLPAPPPPPVLRPPRTPNAPAPCTPEEDLTGLTASPVPSPTANGLAANNDSPGSGSQSGRKAKDPERGLFPGPQKSSSEQKLPLQRLPSQENELLENPSVVLSTNSPAALKVGKQQIIPKSLASEIKISKSNNQNVEPHKRLLKVRSMVEGLGGPLGHAGEESEVDNDVDSPGSLRRGLRSTSYRRAVVSGFDFDSPTSSKKKNRMSQPVLKVVMEDKEKFSSLGRIKKKMLKGQGTFDGEENAVLYQNYKEKALDIDSDEESEPKEQKSDEKIVIHHKPLRSTWSQLSAVKRKGLSQTVSQEERKRQEAIFEVISSEHSYLLSLEILIRMFKNSKELSDTMTKTERHHLFSNITDVCEASKKFFIELEARHQNNIFIDDISDIVEKHTASTFDPYVKYCTNEVYQQRTLQKLLATNPSFKEVLSRIESHEDCRNLPMISFLILPMQRVTRLPLLMDTICQKTPKDSPKYEVCKRALKEVSKLVRLCNEGARKMERTEMMYTINSQLEFKIKPFPLVSSSRWLVKRGELTAYVEDTVLFSRRTSKQQVYFFLFNDVLIITKKKSEESYNVNDYSLRDQLLVESCDNEELNSSPGKNSSTMLYSRQSSASHLFTLTVLSNHANEKVEMLLGAETQSERARWITALGHSSGKPPADRTSLTQVEIVRSFTAKQPDELSLQVADVVLIYQRVSDGWYEGERLRDGERGWFPMECAKEITCQATIDKNVERMGRLLGL		no effect on the ability of SGEF to bind to Scribble	still interacted efficiently with Dlg1
SGEF 1–350: SGEF deletion mutant 1–350 (protein, left off: myc (inferred from the legend of Figure 2), end not stated, kept) MDGESEVDFSSNSITPLWRRRSIPQPHQVLGRSKPRPQSYQSPNGLLITDFPVEDGGTLLAAQIPAQVPTASDSRTVHRSPLLLGAQRRAVANGGTASPEYRAASPRLRRPKSPKLPKAVPGGSPKSPANGAVTLPAPPPPPVLRPPRTPNAPAPCTPEEDLTGLTASPVPSPTANGLAANNDSPGSGSQSGRKAKDPERGLFPGPQKSSSEQKLPLQRLPSQENELLENPSVVLSTNSPAALKVGKQQIIPKSLASEIKISKSNNQNVEPHKRLLKVRSMVEGLGGPLGHAGEESEVDNDVDSPGSLRRGLRSTSYRRAVVSGFDFDSPTSSKKKNRMSQPVLKVVMED			able to bind to Dlg1
